Results: ChEMBL document CHEMBL4513216, “Probing the Open Global Health Chemical Diversity Library for Multistage-Active Starting Points for Next-Generation Antimalarials” (ACS Infect Dis, 2020)

Assay: Toxicity liver stage against HepG2, at 10uM
Type: cell-based
Set-up: test concentration 10 uM, cell line HepG2-A16-CD81EGFP
Details: human, HepG2-A16-CD81EGFP cells; read-out: INHIBITION
Summary of the method: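 Uninfected HepG2-A16-CD81EGFP cells, 3 × 10^3 per well, 1536-well, plated on prespotted compound at 10 μM final, parasite-free screening media added to match infected plates; puromycin 10 μM positive, DMSO 0.5% negative; run in parallel with 48 h PbLuc assay at 37 °C, 5% CO2; viability by CellTiter-Glo luminescence, normalized to controls.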

Question: With `Cc1noc(C)c1CN(C)C(=O)COc1cccc(C#N)c1` as the compound, how does the cytotoxicity at 10 µM read?
Answer: 5.3%

Question: With `Cc1ccc(C)c(CS(=O)(=O)CC(=O)NC(C)c2ccc(F)cc2F)c1` (configuration not stated) as the compound, how does the cytotoxicity at 10 µM read?
Answer: 9.71%

Question: With `O=C(c1c(O)cnc2ccccc12)N1CCCSCC1` as the compound, how does the cytotoxicity at 10 µM read?
Answer: -9.7%

Question: For `CCNC(=O)CCC(=O)Nc1nc(C)c(Cc2ccc(F)cc2)s1`, which cytotoxicity at 10 µM is on record?
Answer: 6.68%

Question: For `CC(C)c1nncn1CCNC(=O)c1ccc(Cl)cc1O`, which cytotoxicity at 10 µM is on record?
Answer: -5.01%

Question: With `O=C(NCC[S+]([O-])c1ccccc1)NCC(F)(F)F` (configuration not stated) as the compound, how does the cytotoxicity at 10 µM read?
Answer: -1.09%

Question: Which cytotoxicity at 10 µM does the source give for `CCCNC(=O)Nc1cc2c(cc1SC)OCCO2` here?
Answer: -19%

Question: Which cytotoxicity at 10 µM does the source give for `COc1ccc(OC)c(CNCCc2cc(F)cc3c2OCOC3)c1` here?
Answer: -8.08%

Question: For `COc1ncccc1CN1CCn2c(Cn3cncn3)cnc2C1`, which cytotoxicity at 10 µM is on record?
Answer: -3.17%

Question: Which cytotoxicity at 10 µM does the source give for `Cc1cc2[nH]c(CN3CCCCC3c3cccc(F)c3)cc(=O)n2n1` (configuration not stated) here?
Answer: 1.29%

Question: Which cytotoxicity at 10 µM does the source give for `Fc1cccc(C2(CNC3CCOC4(CCOCC4)C3)CCOCC2)c1` (configuration not stated) here?
Answer: 0.616%

Question: Which cytotoxicity at 10 µM does the source give for `Cc1csc(CNc2nc3c(s2)c(C)nn3C)n1` here?
Answer: -109%

Question: Which cytotoxicity at 10 µM does the source give for `CN(Cc1nc(COc2ccccc2)no1)CC1Cc2ccccc2O1` (configuration not stated) here?
Answer: -4.4%

Question: Which cytotoxicity at 10 µM does the source give for `COCCn1ccnc1-c1cc(CN2CCCCC2)cs1` here?
Answer: -151%

Question: Which cytotoxicity at 10 µM does the source give for `CSCc1noc(CNC(=O)C2CCN(C(C)C)CC2)n1` here?
Answer: -2.86%

Question: With `Cc1cnc(C)c(N2CCC(c3nccn3Cc3cscn3)CC2)n1` as the compound, how does the cytotoxicity at 10 µM read?
Answer: 1.89%

Question: Which cytotoxicity at 10 µM does the source give for `CCOCc1nc2c(c(NC(COC)c3ccccn3)n1)CCNCC2` (configuration not stated) here?
Answer: -3.21%

Question: For `NCC1Cc2cc(-c3cnccn3)cc(Cl)c2O1` (configuration not stated), which cytotoxicity at 10 µM is on record?
Answer: 6.82%

Question: For `NC(=O)CN1CCCC(C(=O)N2CCC(O)(Cc3ccccc3)CC2)C1` (configuration not stated), which cytotoxicity at 10 µM is on record?
Answer: -7.36%

Question: With `Cc1cc(NC2CCN(c3ccc(F)cc3)CC2)n2nc(C)cc2n1` as the compound, how does the cytotoxicity at 10 µM read?
Answer: -0.527%

Question: Which cytotoxicity at 10 µM does the source give for `Cc1ccc(CN2CCN(c3ncccc3Cl)CC2CCO)cc1` (configuration not stated) here?
Answer: -1.04%

Question: For `CCc1cc(NC2CCN(Cc3ccccc3F)CC2)n2nccc2n1`, which cytotoxicity at 10 µM is on record?
Answer: -6%

Question: For `CCC[C@@H]1CN(C(=O)c2ccccc2-c2ncc[nH]2)C[C@H]1N(C)C`, which cytotoxicity at 10 µM is on record?
Answer: -3.17%

Question: Which cytotoxicity at 10 µM does the source give for `CN(CC1CCCCO1)c1nncc(-c2cccc(F)c2)n1` (configuration not stated) here?
Answer: 8.01%

Question: With `Cc1cccc(=O)n1CCCNc1nc(N(C)C)nc2c1CCNCC2` as the compound, how does the cytotoxicity at 10 µM read?
Answer: -10.2%

Question: With `O=C(c1ccc2sccc2c1)N1CCC(C(=O)O)(n2ccnc2)CC1` as the compound, how does the cytotoxicity at 10 µM read?
Answer: 2.69%

Question: For `COc1ccc(C(=O)NCc2cc(N3CCOCC3)ncn2)o1`, which cytotoxicity at 10 µM is on record?
Answer: 4.39%

Question: Which cytotoxicity at 10 µM does the source give for `COc1cc(C(=O)N2CCC(O)(CN3CCOCC3)C(C)(C)C2)ccn1` (configuration not stated) here?
Answer: -9.61%

Question: With `COC(C)(C)CC(C)NCc1cn2ccccc2n1` (configuration not stated) as the compound, how does the cytotoxicity at 10 µM read?
Answer: -3.48%

Question: With `OC1CCN(c2ccnc(NCCN3CCc4ccccc4C3)n2)C1` (configuration not stated) as the compound, how does the cytotoxicity at 10 µM read?
Answer: -11.8%

Question: For `CC(C)n1cnnc1CN(C)CC1CCCNC1` (configuration not stated), which cytotoxicity at 10 µM is on record?
Answer: 3.05%

Question: With `CCOCCn1c(=O)[nH]c2cc(C(=O)N(C)Cc3ccno3)ccc21` as the compound, how does the cytotoxicity at 10 µM read?
Answer: -1.79%

Question: For `CCC(C(=O)NCc1nc(C)cc(C(F)(F)F)n1)n1cccn1` (configuration not stated), which cytotoxicity at 10 µM is on record?
Answer: -17.1%

Question: With `CCN(CC)Cc1cc(C(=O)N2CCC3(CCN(C)CC3)C2)c(C)o1` as the compound, how does the cytotoxicity at 10 µM read?
Answer: 4.92%

Question: Which cytotoxicity at 10 µM does the source give for `CCN1CCN(C(=O)c2cnc(Cc3c(Cl)cccc3Cl)nc2O)CC1` here?
Answer: 2.57%

Question: With `CCN(Cc1cc(-c2ccccn2)no1)C1CCS(=O)(=O)C1` (configuration not stated) as the compound, how does the cytotoxicity at 10 µM read?
Answer: -14.9%

Question: For `O=S(=O)(Nc1ccc2c(c1)OCCO2)N1CCCCC1`, which cytotoxicity at 10 µM is on record?
Answer: 3.96%

Question: Which cytotoxicity at 10 µM does the source give for `CCc1cn[nH]c1C1CCCN(C(=O)c2noc(C)c2COC)C1` (configuration not stated) here?
Answer: -1.67%

Question: Which cytotoxicity at 10 µM does the source give for `COc1ccccc1OC1(C(=O)O)CCN(c2nccnc2C)CC1` here?
Answer: -10.4%

Question: For `CN1CCC(CCNC(=O)c2ccc(N(C)S(C)(=O)=O)cc2Cl)CC1`, which cytotoxicity at 10 µM is on record?
Answer: -10.1%

Question: For `CCN(Cc1ccc2c(c1)OCCO2)C(=O)NCCc1cnn(C)c1`, which cytotoxicity at 10 µM is on record?
Answer: -3.72%

Question: With `CCOC(=O)c1sc2ccsc2c1CNS(C)(=O)=O` as the compound, how does the cytotoxicity at 10 µM read?
Answer: -12%

Question: Which cytotoxicity at 10 µM does the source give for `CCC(=O)Nc1ccc2c(ccn2CC(=O)N(CC)CC)c1` here?
Answer: -12.2%

Question: Which cytotoxicity at 10 µM does the source give for `Cc1nnc(CN2CCCC(c3cc(C(N)=O)[nH]n3)C2)o1` (configuration not stated) here?
Answer: -7.32%

Question: For `CCN(Cc1ccc(OC)c(F)c1)C(=O)c1ccc(C)[nH]c1=O`, which cytotoxicity at 10 µM is on record?
Answer: -8.08%

Question: Which cytotoxicity at 10 µM does the source give for `Cc1ccc(OCCNC(=O)C(C)n2cncn2)cc1` (configuration not stated) here?
Answer: -3.53%

Question: For `COc1ccc(COCC(O)CNC(=O)c2cccnc2)cc1` (configuration not stated), which cytotoxicity at 10 µM is on record?
Answer: 7.94%

Question: For `Cc1cccc(C(=O)NCc2ccc(N3CCCCC3)nc2)n1`, which cytotoxicity at 10 µM is on record?
Answer: 4.26%

Question: For `O=C(COCC1CC1)N1CCCC(n2cccn2)C1` (configuration not stated), which cytotoxicity at 10 µM is on record?
Answer: 4.6%

Question: For `O=C(CCOc1cccc(F)c1)N1CCCC(n2cncn2)C1` (configuration not stated), which cytotoxicity at 10 µM is on record?
Answer: -0.192%

Question: Which cytotoxicity at 10 µM does the source give for `Cn1cnnc1C1CCCN(C(=O)c2ccccc2Cl)C1` (configuration not stated) here?
Answer: 3.59%

Question: For `CCOc1ncccc1C(=O)N(C)Cc1ncc(C)c(OC)c1C`, which cytotoxicity at 10 µM is on record?
Answer: 3.06%

Question: With `Cc1n[nH]c(C)c1NC(=O)CN1CCOC(Cn2cccn2)C1` (configuration not stated) as the compound, how does the cytotoxicity at 10 µM read?
Answer: -2.82%

Question: Which cytotoxicity at 10 µM does the source give for `CC(C)C(C)NC(=O)c1ncn2c1CN(C)S(=O)(=O)c1ccccc1-2` (configuration not stated) here?
Answer: -132%

Question: For `CN(C)C(=O)Cn1c2c(ccc1=O)CC(NCc1ccoc1)CC2` (configuration not stated), which cytotoxicity at 10 µM is on record?
Answer: 16.5%

Question: Which cytotoxicity at 10 µM does the source give for `Cc1ccc(CN2CCc3c(C(=O)N(C)C)nn(C)c3C2)s1` here?
Answer: -12.4%

Question: Which cytotoxicity at 10 µM does the source give for `O=C1NCC2=Nc3ccccc3NC(c3ccccc3)C12` (configuration not stated) here?
Answer: 1.14%
